# Experimental data reported in ChEMBL document CHEMBL6114937, “Synthesis and anti-tumor activity of new benzofuran-based chalcone derivatives as potent VEGFR-2 inhibitors” (RSC Med Chem, 2025).
# Assays:
# [1] = system: A549; test: Cytotoxicity against human A549 cells assessed as inhibition of cell viability incubated for 48 hrs by MTT assay; format: functional, cell-based; details: A549, 48 h
# Procedure, shortened: (§1)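 Log-phase cells seeded at 5 × 10^4 cells per mL in 96-well plates, cultured overnight at 37 °C, 5% CO2, then treated at 100, 50, 25, 12.5 and 6.25 μmol L−1, triplicate wells per concentration, for 48 h. MTT (20 μL of 5 mg ml−1) added for 4 h; after centrifugation the medium was removed and the formazan dissolved in DMSO. A570 was read and IC50 calculated. Cisplatin served as positive control.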
# [2] = system: HeLa; test: Cytotoxicity against human HeLa cells assessed as inhibition of cell viability incubated for 48 hrs by MTT assay; format: functional, cell-based; procedure, shortened: as §1
# [3] = system: HCC1806; test: Cytotoxicity against human HCC1806 cells assessed as inhibition of cell viability incubated for 48 hrs by MTT assay; format: functional, cell-based; details: HCC1806, 48 h; procedure, shortened: as §1
# [4] = system: HCC1806; test: Induction of apoptosis in human HCC1806 cells assessed as proportion of early apoptotic cells at 6 uM incubated for 24 hrs by AnnexinV-FITC/PI staining based flow cytometry (reference value: 5.32 %); format: functional
# [5] = molecular target: Vascular endothelial growth factor receptor 2 (Homo sapiens) (UniProt P35968); test: Inhibition of VEGFR-2 (unknown origin) at 25 uM incubated for 90 mins by Kinase-Glo MAX reagent based luminescence analysis relative to control
# Sequence of Vascular endothelial growth factor receptor 2 (Homo sapiens) (P35968 whole entry): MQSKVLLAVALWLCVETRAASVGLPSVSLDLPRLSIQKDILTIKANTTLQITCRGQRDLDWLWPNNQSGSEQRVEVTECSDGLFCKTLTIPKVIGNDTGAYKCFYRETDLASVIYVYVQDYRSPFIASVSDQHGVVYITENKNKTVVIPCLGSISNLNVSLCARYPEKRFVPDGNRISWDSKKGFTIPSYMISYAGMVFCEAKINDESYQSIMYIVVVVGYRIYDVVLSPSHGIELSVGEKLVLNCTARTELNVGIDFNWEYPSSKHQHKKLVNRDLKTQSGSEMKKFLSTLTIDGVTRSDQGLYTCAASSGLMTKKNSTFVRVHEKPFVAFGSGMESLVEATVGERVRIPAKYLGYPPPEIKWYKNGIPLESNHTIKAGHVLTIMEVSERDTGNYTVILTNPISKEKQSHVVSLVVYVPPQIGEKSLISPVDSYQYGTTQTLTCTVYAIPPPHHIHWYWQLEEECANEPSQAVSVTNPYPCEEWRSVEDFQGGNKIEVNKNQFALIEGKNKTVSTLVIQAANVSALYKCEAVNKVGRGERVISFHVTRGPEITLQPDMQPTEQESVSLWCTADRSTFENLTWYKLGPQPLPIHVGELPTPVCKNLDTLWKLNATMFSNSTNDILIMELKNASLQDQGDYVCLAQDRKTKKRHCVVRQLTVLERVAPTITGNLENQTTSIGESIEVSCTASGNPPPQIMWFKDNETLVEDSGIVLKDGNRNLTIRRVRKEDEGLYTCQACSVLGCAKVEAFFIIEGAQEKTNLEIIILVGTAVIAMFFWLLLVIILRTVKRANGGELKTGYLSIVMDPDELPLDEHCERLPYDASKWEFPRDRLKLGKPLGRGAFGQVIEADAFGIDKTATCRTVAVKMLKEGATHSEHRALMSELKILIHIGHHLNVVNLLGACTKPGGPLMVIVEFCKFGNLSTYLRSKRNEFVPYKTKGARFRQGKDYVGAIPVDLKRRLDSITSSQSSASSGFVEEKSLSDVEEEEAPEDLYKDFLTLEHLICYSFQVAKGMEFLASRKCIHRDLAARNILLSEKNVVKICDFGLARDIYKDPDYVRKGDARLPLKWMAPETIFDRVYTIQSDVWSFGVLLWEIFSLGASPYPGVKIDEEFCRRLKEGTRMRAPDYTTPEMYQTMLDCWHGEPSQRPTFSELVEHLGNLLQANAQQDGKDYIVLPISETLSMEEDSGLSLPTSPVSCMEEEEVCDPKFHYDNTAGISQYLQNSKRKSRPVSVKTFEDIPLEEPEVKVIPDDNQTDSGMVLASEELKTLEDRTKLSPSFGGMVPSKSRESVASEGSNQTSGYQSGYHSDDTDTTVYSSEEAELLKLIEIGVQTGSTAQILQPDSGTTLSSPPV
# Procedure, shortened: (§2)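 A VEGFR-2 (KDR) kinase kit was used. Compound was made in DMSO and diluted in 1× kinase buffer 1, with matched DMSO in all wells. Master mix and compound were combined, and the reaction was started with diluted VEGFR-2 kinase, then incubated at 30 °C for 45 min. Kinase-Glo MAX reagent was added for 15 min at room temperature before luminescence was read. Blank and positive-control wells were included.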
# [6] = system: HCC1806; test: Induction of apoptosis in human HCC1806 cells assessed as proportion of early apoptotic cells at 3 uM incubated for 24 hrs by AnnexinV-FITC/PI staining based flow cytometry (reference value: 5.32 %); format: functional
# [7] = system: HCC1806; test: Induction of apoptosis in human HCC1806 cells assessed as proportion of viable cells at 6 uM incubated for 24 hrs by AnnexinV-FITC/PI staining based flow cytometry (reference value: 86.0 %); format: functional
# [8] = system: HCC1806; test: Induction of apoptosis in human HCC1806 cells assessed as proportion of late apoptotic cells at 3 uM incubated for 24 hrs by AnnexinV-FITC/PI staining based flow cytometry (reference value: 5.29 %); format: functional
# [9] = system: HCC1806; test: Induction of apoptosis in human HCC1806 cells assessed as proportion of necrotic cells at 6 uM incubated for 24 hrs by AnnexinV-FITC/PI staining based flow cytometry (reference value: 3.40 %); format: functional
# [10] = molecular target: Vascular endothelial growth factor receptor 2 (Homo sapiens) (UniProt P35968); test: Inhibition of VEGFR-2 (unknown origin) at 50 uM incubated for 90 mins by Kinase-Glo MAX reagent based luminescence analysis relative to control
# [11] = system: HCC1806; test: Induction of apoptosis in human HCC1806 cells assessed as proportion of necrotic cells at 3 uM incubated for 24 hrs by AnnexinV-FITC/PI staining based flow cytometry (reference value: 3.40 %); format: functional
# [12] = system: HCC1806; test: Induction of apoptosis in human HCC1806 cells assessed as proportion of late apoptotic cells at 6 uM incubated for 24 hrs by AnnexinV-FITC/PI staining based flow cytometry (reference value: 5.29 %); format: functional
# [13] = system: HCC1806; test: Induction of apoptosis in human HCC1806 cells assessed as proportion of viable cells at 3 uM incubated for 24 hrs by AnnexinV-FITC/PI staining based flow cytometry (reference value: 86.0 %); format: functional
# [14] = molecular target: Vascular endothelial growth factor receptor 2 (Homo sapiens) (UniProt P35968); test: Inhibition of VEGFR-2 (unknown origin) at 100 uM incubated for 90 mins by Kinase-Glo MAX reagent based luminescence analysis relative to control; procedure, shortened: as §2
SMILES,IC50 [1] [µM],IC50 [2] [µM],IC50 [3] [µM],also measured
COc1cc2ncnc(Nc3ccc4oc(C(=O)/C=C/c5ccc(Cl)cc5)cc4c3)c2cc1OC,> 25,> 25,> 25,–
COc1cc2ncnc(Nc3ccc4oc(C(=O)/C=C/c5ccccc5)cc4c3)c2cc1OC,21.6,3.18,7.03,–
COc1cc2ncnc(Nc3ccc4oc(C(=O)/C=C/c5ccc(O)cc5)cc4c3)c2cc1OC,6.27,6.19,6.6,–
COc1cc2ncnc(Nc3ccc4oc(C(=O)/C=C/c5cccs5)cc4c3)c2cc1OC,> 25,> 25,> 25,–
COc1cc2ncnc(Nc3ccc4oc(C(=O)/C=C/c5ccc(C)o5)cc4c3)c2cc1OC,> 25,> 25,> 25,–
COc1cc2ncnc(Nc3ccc4oc(C(=O)/C=C/c5ccc(N6CCN(C)CC6)cc5)cc4c3)c2cc1OC,> 25,> 25,> 25,–
COc1ccc(/C=C/C(=O)c2cc3cc(Nc4ncnc5cc(OC)c(OC)cc45)ccc3o2)cc1OC,> 25,> 25,> 25,–
COc1cc(/C=C/C(=O)c2cc3cc(Nc4ncnc5cc(OC)c(OC)cc45)ccc3o2)cc(OC)c1,> 25,5.61,5.93,Activity [4]: 12.8%; inhibition [5]: 10%; Activity [6]: 6.91%; Activity [7]: 47.7%; Activity [8]: 9.05%; Activity [9]: 10%; inhibition [10]: 16%; Activity [11]: 6.44%; Activity [12]: 29.4%; Activity [13]: 77.6%; inhibition [14]: 38%
COc1cc2ncnc(Nc3ccc4oc(C(=O)/C=C/c5c[nH]c6ccccc56)cc4c3)c2cc1OC,> 25,4.95,9.52,–
COc1cc2ncnc(Nc3ccc4oc(C(=O)/C=C/c5cc6ccccc6o5)cc4c3)c2cc1OC,> 25,> 25,17.1,–
COc1cc2ncnc(Nc3ccc4oc(C(=O)/C=C/c5ccc(F)c(F)c5)cc4c3)c2cc1OC,> 25,> 25,16.6,–
COc1cc2ncnc(Nc3ccc4oc(C(=O)/C=C/c5ccccn5)cc4c3)c2cc1OC,> 25,> 25,> 25,–
COc1cc2ncnc(Nc3ccc4oc(C(=O)/C=C/c5ccc(N6CCOCC6)cc5)cc4c3)c2cc1OC,> 25,> 25,> 25,–
COc1cc2ncnc(Nc3ccc4oc(C(=O)/C=C/c5ccc(Br)cc5)cc4c3)c2cc1OC,> 25,24.8,18.4,–
COc1cc2ncnc(Nc3ccc4oc(C(=O)/C=C/c5ccncc5)cc4c3)c2cc1OC,> 25,6.36,6.4,–
COc1cc2ncnc(Nc3ccc4oc(C(=O)/C=C/c5ccc(-n6cccn6)cc5)cc4c3)c2cc1OC,> 25,> 25,> 25,–
COc1cc2ncnc(Nc3ccc4oc(C(=O)/C=C/c5c[nH]c6ccc(Br)cc56)cc4c3)c2cc1OC,> 25,> 25,> 25,–
COc1cc2ncnc(Nc3ccc4oc(C(=O)/C=C/c5ccc(N(C)C)cc5)cc4c3)c2cc1OC,> 25,> 25,> 25,–
